One test addresses Tubulin (Bos taurus) (UniProt Q6B856+Q862L2+Q862F3). Kind of test: Tested for its capability of competing with colchicine for binding to tubulin. Type of test: protein assay. The arrangement: concentration or dose not given beside the values. The following applies: concentration not given here. In a few lines: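 Calf brain tubulin (cycled, diluted 1:10 in PEM pH 6.6–6.7) incubated with 1 μM [3H]colchicine and 10 μM inhibitor (DMSO) for 30 min at 37 °C; GTP added on ice, mixture filtered through DEAE-cellulose filters, washed with PEM, bound radioactivity counted by liquid scintillation; no-tubulin mixtures as background. Mean of two independent experiments.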

Another test deals with Tubulin (Bos taurus, UniProt Q6B856+Q862L2+Q862F3). Type of test: protein assay.

Where only a bound is given, the exact number is not on record here.

For orientation: inhibition means the change of the read-out against control, counted positive when it falls. Usually IC50 stands for the midpoint of a concentration-inhibition curve. Take `CCCC1Cc2cc(O)ccc2-c2c(C=O)c3ccc(O)cc3n21` (configuration not stated): on Tubulin (Bos taurus), the inhibition is 40%. On Tubulin, this compound returned an IC50 of 19 µM.
In the case of `COc1ccc(-c2c(C=O)c3ccc(OC)cc3n2C)cc1`, at Tubulin (Bos taurus), the inhibition is 30%.
With `CCCCC1Cc2cc(O)ccc2-c2c(C=O)c3ccc(O)cc3n21` (configuration not stated), the IC50 on Tubulin worked out at 8.9 µM.
On to `COc1ccc(-c2[nH]c3cc(F)ccc3c2C=O)cc1`, for which the IC50 against Tubulin is 1.8 µM.
As for `COc1ccc(-c2[nH]c3ccc(OC)cc3c2C=O)cc1`, the IC50 against Tubulin turned out to be 4 µM.
On Tubulin (Bos taurus), `CCCC1Cc2cc(OC)ccc2-c2c(C=O)c3ccc(OC)cc3n21` (configuration not stated) displayed an inhibition below 10%.
On Tubulin (Bos taurus), `COc1ccc(-c2sc3cc(OC)ccc3c2C=O)cc1` gave an inhibition of 56%. On Tubulin, this compound came in with an IC50 of 1.8 µM.
For `COc1ccc(-c2[nH]c3ccccc3c2C=O)cc1`, the IC50 against Tubulin is 3.3 µM.
At Tubulin (Bos taurus), `COc1ccc(-c2[nH]c3cc(OC)ccc3c2C=O)cc1` gave an inhibition of 23%. Also, the IC50 against Tubulin amounted to 1.5 µM.

Values taken from ChEMBL document CHEMBL1131419, “Methoxy-substituted 3-formyl-2-phenylindoles inhibit tubulin polymerization” (J Med Chem, 1998).
